Experimental data reported in ChEMBL document CHEMBL1136836, “Aryloxy cyclohexyl imidazoles: a novel class of antileishmanial agents” (Bioorg Med Chem Lett, 2009).
Converted amounts (≈) assume the structure as drawn.

Assays:
[1] = Cytotoxicity against mouse J774A1 cells after 48 hrs by Geimsa staining method; assay type: cell-based, J774.A1
Procedure, shortened: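 Mouse macrophage line J-774-A-1 used for the cytotoxicity read-out. CC50 is the concentration giving 50% inhibition of cell viability.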

Leishmania donovani [2] = experiment: Antileishmanial activity against Leishmania donovani extracellular promastigotes after 72 hrs by luciferase activity-based drug susceptibility assay; assay type: functional, organism-based
Procedure, shortened: (§1)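 Transgenic L. donovani promastigotes tested at various concentrations up to a maximum of 10 µg/ml, with sodium stibogluconate and pentamidine as reference drugs. IC50 derived by Probit analysis.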

Leishmania donovani [3] = experiment: Antileishmanial activity against Leishmania donovani intracellular amastigotes infected in mouse J774A1 cells after 48 hrs by luciferase activity-based drug susceptibility assay; assay type: functional, organism-based; details: for Activity: J774.A1; for IC50: J774.A1, 48 h
Procedure, shortened: (§2)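 Intracellular amastigotes of transgenic L. donovani in mouse J-774-A-1 macrophages, exposed to a range of concentrations up to a maximum of 10 µg/ml. Sodium stibogluconate and pentamidine served as reference drugs. IC50 calculated by Probit analysis.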

Leishmania donovani [4] = experiment: Antileishmanial activity against Leishmania donovani intracellular amastigotes infected in mouse J774A1 cells at 10 ug/ml after 48 hrs by luciferase activity-based drug susceptibility assay; assay type: functional; details: for inhibition at 10 µg/mL: J774.A1, 48 h; procedure, shortened: as §2
Leishmania donovani [5] = experiment: Antileishmanial activity against Leishmania donovani extracellular promastigotes at 10 ug/ml after 72 hrs by luciferase activity-based drug susceptibility assay; assay type: functional; procedure, shortened: as §1
[6] = (§3) Selectivity index, ratio of CC50 for mouse J774A1 cells to IC50 for Leishmania donovani intracellular amastigotes infected in mouse J774A1 cells; assay type: functional, J774.A1
Procedure, shortened: (§4)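 SI is based on CC50 in J-774-A-1 macrophages and IC50 in the antileishmanial assay.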

Leishmania donovani [7] = experiment: Antileishmanial activity against Leishmania donovani infected in hamster assessed as inhibition of parasite growth at 50 mg/kg, ip for 10 days; assay type: functional; details: 240 h, route intraperitoneal
Procedure, shortened: (§5)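 L. donovani-infected hamster model. Dosing was intraperitoneal, 10 doses: test compounds at 50 mg/kg, sodium stibogluconate at 20 mg/kg, pentamidine at 40 mg/kg. Read-out is percent inhibition of parasites.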

Leishmania donovani [8] = experiment: Antileishmanial activity against Leishmania donovani infected in hamster assessed as inhibition of parasite growth at 40 mg/kg, ip for 10 days; assay type: functional; details: 240 h, route intraperitoneal; procedure, shortened: as §5
Leishmania donovani [9] = experiment: Antileishmanial activity against Leishmania donovani infected in hamster assessed as inhibition of parasite growth at 20 mg/kg, ip for 10 days; assay type: functional, organism-based; design: dose 20 mg/kg; procedure, shortened: as §5
J774.A1 = experiment: as §3; assay type: functional; procedure, shortened: as §4

Row | Compound | CC50 at 48 h [1] [µg/mL] | Activity (Leishmania donovani [2]) | IC50 (Leishmania donovani [2]) [µg/mL] | Activity (Leishmania donovani [3]) | IC50 (Leishmania donovani [3]) [µg/mL] | inhibition at 10 µg/mL (Leishmania donovani [4]) [%] | inhibition at 10 µg/mL (Leishmania donovani [5]) [%] | Ratio CC50/IC50 [6] | inhibition in vivo at 50 mg/kg (Leishmania donovani [7]) [%] | inhibition in vivo at 40 mg/kg (Leishmania donovani [8]) [%] | inhibition (Leishmania donovani [9]) [%] | inhibition (Leishmania donovani [4]; J774.A1) [%] | inhibition (Leishmania donovani [5]) [%] | Ratio CC50/IC50 (J774.A1)
1 | O=[N+]([O-])c1ccc(OC2C(n3ccnc3)CCCC2n2ccnc2)c(F)c1 (stereo not drawn) | 90.6 (≈ 244 µM) | Dose-dependent effect | 6.13 (≈ 16.5 µM) | Dose-dependent effect | 3.02 (≈ 8.13 µM) | 100 | 100 | 30 | 56.7 |  |  |  |  | 
2 | O=[N+]([O-])c1ccccc1OC1C(Cn2ccnc2)CCCC1Cn1ccnc1 (stereo not drawn) | 69.4 (≈ 182 µM) | Dose-dependent effect | 9.57 (≈ 25.1 µM) | Dose-dependent effect | 2.44 (≈ 6.39 µM) | 100 | 100 | 28.47 |  |  |  |  |  | 
3 | O=[N+]([O-])c1ccc(OC2C(Cn3ccnc3)CCCC2Cn2ccnc2)c(C(F)(F)F)c1 (stereo not drawn) | 14.4 (≈ 32.1 µM) | Dose-dependent effect | 6.72 (≈ 15 µM) | Dose-dependent effect | 0.588 (≈ 1.31 µM) | 100 | 100 | 24.557 |  |  |  |  |  | 
4 | N=C(N)c1ccc(OCCCCCOc2ccc(C(=N)N)cc2)cc1 [PENTAMIDINE] | 31.3 (≈ 92 µM) | Dose-dependent effect | 0.643 (≈ 1.89 µM) | Dose-dependent effect | 12.1 (≈ 35.6 µM) | 100 | 100 | 2.58 |  | 92 |  |  |  | 
5 | FC(F)(F)c1ccc(OC2C(n3ccnc3)CCCC2n2ccnc2)cc1 (stereo not drawn) | 96.4 (≈ 256 µM) | Dose-dependent effect | 2.06 (≈ 5.47 µM) | Dose-dependent effect | 3 (≈ 7.97 µM) | 100 | 100 | 32.143 | 36.8 |  |  |  |  | 
6 | D-gluconic acid 2,4:2',4'-O-[oxybis(oxidostibylidyne)]bis-trisodium salt nonahydrate |  | Dose-dependent effect |  | Dose-dependent effect |  |  |  |  |  |  | 84.1 | 100 | 100 | 6.38
7 | O=[N+]([O-])c1ccc(O[C@H]2CCCC[C@@H]2Cn2ccnc2)c(C(F)(F)F)c1 | 13.8 (≈ 37.5 µM) | Dose-dependent effect | 2.37 (≈ 6.42 µM) | Dose-dependent effect | 2.13 (≈ 5.77 µM) | 100 | 100 | 6.49 |  |  |  |  |  | 
8 | FC(F)(F)c1ccc(O[C@H]2CCCC[C@@H]2Cn2ccnc2)cc1 | 35.6 (≈ 110 µM) | Dose-dependent effect | 0.81 (≈ 2.5 µM) | Dose-dependent effect | 3.83 (≈ 11.8 µM) | 100 | 100 | 9.292 |  |  |  |  |  | 
9 | O=[N+]([O-])c1ccc(OC2C(Cn3ccnc3)CCCC2Cn2ccnc2)c(F)c1 (stereo not drawn) | 39.4 (≈ 98.6 µM) | Dose-dependent effect | 3.57 (≈ 8.94 µM) | Dose-dependent effect | 1.17 (≈ 2.93 µM) | 100 | 100 | 33.64 | 77.9 |  |  |  |  | 
10 | OC1C(Cn2ccnc2)CCCC1Cn1ccnc1 (stereo not drawn) | > 100 | Dose-dependent effect | 9.4 (≈ 36.1 µM) | Dose-dependent effect | 10.8 (≈ 41.4 µM) | 100 | 100 | >9.28 |  |  |  |  |  | 
11 | O=[N+]([O-])c1ccccc1O[C@H]1CCCC[C@@H]1Cn1ccnc1 | 63.1 (≈ 209 µM) | Dose-dependent effect | 4.23 (≈ 14 µM) | Dose-dependent effect | 6.72 (≈ 22.3 µM) | 100 | 100 | 9.39 |  |  |  |  |  | 
12 | O=[N+]([O-])c1ccc(O[C@H]2CCCC[C@@H]2Cn2ccnc2)cc1 | 44.6 (≈ 148 µM) | Dose-dependent effect | 0.82 (≈ 2.72 µM) | Dose-dependent effect | 4.57 (≈ 15.2 µM) | 100 | 100 | 9.757 |  |  |  |  |  | 
13 | O=[N+]([O-])c1ccc(O[C@H]2CCCC[C@@H]2Cn2ccnc2)c(F)c1 | > 100 | Dose-dependent effect | 1.08 (≈ 3.38 µM) | Dose-dependent effect | 0.71 (≈ 2.22 µM) | 100 | 100 | >140.84 | 55.4 |  |  |  |  | 
14 | O=[N+]([O-])c1ccc(OC2C(Cn3ccnc3)CCCC2Cn2ccnc2)cc1 (stereo not drawn) | 73.9 (≈ 194 µM) | Dose-dependent effect | 5.52 (≈ 14.5 µM) | Dose-dependent effect | 1.97 (≈ 5.16 µM) | 100 | 100 | 37.51 | 52 |  |  |  |  | 
15 | FC(F)(F)c1ccc(OC2C(Cn3ccnc3)CCCC2Cn2ccnc2)cc1 (stereo not drawn) | 94.5 (≈ 234 µM) | Dose-dependent effect | 3.28 (≈ 8.12 µM) | Dose-dependent effect | 1.13 (≈ 2.79 µM) | 100 | 100 | 83.6 | 51 |  |  |  |  | 
16 | O=[N+]([O-])c1ccc(OC2C(n3ccnc3)CCCC2n2ccnc2)cc1 (stereo not drawn) | > 100 | Dose-dependent effect | 4.67 (≈ 13.2 µM) | Dose-dependent effect | 8.76 (≈ 24.8 µM) | 100 | 100 | >11.4 |  |  |  |  |  | 
